The source made the active and inactive calls. The calls are words filed in the database; no cut-off is given here.
Columns and labels:
Mahlavu [1] = assay: Cell cycle arrest in human Mahlavu cells assessed as accumulation of cells at G1 phase at 1 uM after 48 hrs by propidium iodide staining-based flow cytometric analysis (reference value: 43.5%); assay type: functional
Huh-7 [2] = assay: Cytotoxicity against human HuH7 cells after 72 hrs by SRB assay; assay type: functional, cell-based; settings: Homo sapiens, Huh-7, 72 h; read-out: IC50
Summary of the method: (§1)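 SRB assay. Cells plated per well (HCT116 3000; Huh7, Hep3B, HepG2, MCF-7 2000; Mahlavu, FOCUS, SNU475 1000) and grown 24 h. Compounds came from 20 mM DMSO stocks and were tested in triplicate, 40 to 2,5 (or 2,5 to 0,03) per printed range, for 72 h. Cells fixed in 10% TCA, stained with 0.4% SRB, dye dissolved in 10 mM Tris, A515 read. IC50 derived after DMSO normalization.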

Mahlavu [3] = assay: Down-regulation of cyclin E protein expression in human Mahlavu cells at 1 uM after 24 to 72 hrs by Western blot analysis; assay type: functional, cell-based
Huh-7 [4] = assay: Down-regulation of CDK2 protein expression in human HuH7 cells at 1 uM after 24 to 72 hrs by Western blot analysis; assay type: functional, cell-based
Mahlavu [5] = assay: Down-regulation of CDK2 protein expression in human Mahlavu cells at 1 uM after 24 to 72 hrs by Western blot analysis; assay type: functional, cell-based
Mahlavu [6] = assay: Induction of apoptosis in human Mahlavu cells assessed as late apoptotic cells at 1 uM after 24 hrs by Annexin V-FITC/propidium iodide staining-based flow cytometric analysis (reference value: 1.28%); assay type: functional
Mahlavu [7] = assay: Cytotoxicity against human Mahlavu cells after 48 hrs by RTCA analysis; assay type: functional, cell-based
Summary of the method: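 xCELLigence impedance real-time growth assay. Huh7 (2000) or Mahlavu (1000) cells plated, treated after 24 h at log phase with a 2-fold dilution series (4 steps) from a top concentration of 1. Cell index recorded every 10 min for 24 h, then every 30 min. Growth inhibition normalized to DMSO; IC50 taken at 24, 48, 72 h.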

Mahlavu [8] = assay: Cell cycle arrest in human Mahlavu cells assessed as accumulation of cells at S phase at 1 uM after 48 hrs by propidium iodide staining-based flow cytometric analysis (reference value: 11.6%); assay type: functional
Huh-7 [9] = assay: Induction of apoptosis in human HuH7 cells assessed as increase in cleaved PARP levels at 1 uM after 72 hrs by Western blot analysis; assay type: functional, cell-based
Mahlavu [10] = assay: Induction of apoptosis in human Mahlavu cells assessed as early apoptotic cells at 1 uM after 48 hrs by Annexin V-FITC/propidium iodide staining-based flow cytometric analysis (reference value: 0%); assay type: functional
Huh-7 [11] = assay: Induction of apoptosis in human HuH7 cells assessed as viable cells at 1 uM after 48 hrs by Annexin V-FITC/propidium iodide staining-based flow cytometric analysis (reference value: 97.42%); assay type: functional; settings: Huh-7, 48 h, read-out: Activity
Huh-7 [12] = assay: Cell cycle arrest in human HuH7 cells assessed as accumulation of cells at G1 phase at 1 uM after 48 hrs by propidium iodide staining-based flow cytometric analysis (reference value: 44.2%); assay type: functional
Mahlavu [13] = assay: Induction of apoptosis in human Mahlavu cells assessed as necrotic cells at 1 uM after 72 hrs by Annexin V-FITC/propidium iodide staining-based flow cytometric analysis (reference value: 0.22%); assay type: functional
Huh-7 [14] = assay: Induction of apoptosis in human HuH7 cells assessed as viable cells at 1 uM after 24 hrs by Annexin V-FITC/propidium iodide staining-based flow cytometric analysis (reference value: 97.30%); assay type: functional; settings: Huh-7, 24 h, read-out: Activity
Huh-7 [15] = assay: Induction of apoptosis in human HuH7 cells assessed as necrotic cells at 1 uM after 24 hrs by Annexin V-FITC/propidium iodide staining-based flow cytometric analysis (reference value: 0.03%); assay type: functional
[16] = Cytotoxicity against human FOCUS cells after 72 hrs by SRB assay; assay type: functional, cell-based; settings: Homo sapiens, 72 h; read-out: IC50; summary of the method: as §1
Huh-7 [17] = assay: Cell cycle arrest in human HuH7 cells assessed as accumulation of cells at G2/M phase at 1 uM after 24 hrs by propidium iodide staining-based flow cytometric analysis (reference value: 37.3%); assay type: functional
Mahlavu [18] = assay: Induction of apoptosis in human Mahlavu cells assessed as late apoptotic cells at 1 uM after 72 hrs by Annexin V-FITC/propidium iodide staining-based flow cytometric analysis (reference value: 3.48%); assay type: functional
Huh-7 [19] = assay: Cell cycle arrest in human HuH7 cells assessed as accumulation of cells at S phase at 1 uM after 72 hrs by propidium iodide staining-based flow cytometric analysis (reference value: 15.5%); assay type: functional
Huh-7 [20] = assay: Induction of apoptosis in human HuH7 cells assessed as late apoptotic cells at 1 uM after 24 hrs by Annexin V-FITC/propidium iodide staining-based flow cytometric analysis (reference value: 2.51%); assay type: functional
Mahlavu [21] = assay: Induction of apoptosis in human Mahlavu cells assessed as necrotic cells at 1 uM after 48 hrs by Annexin V-FITC/propidium iodide staining-based flow cytometric analysis (reference value: 0.07%); assay type: functional
Huh-7 [22] = assay: Down-regulation of CDK1 protein expression in human HuH7 cells at 1 uM after 24 to 72 hrs by Western blot analysis; assay type: functional, cell-based
Huh-7 [23] = assay: Down-regulation of cyclin E protein expression in human HuH7 cells at 1 uM after 24 to 72 hrs by Western blot analysis; assay type: functional, cell-based
Huh-7 [24] = assay: Cell cycle arrest in human HuH7 cells assessed as accumulation of cells at G2/M phase at 1 uM after 72 hrs by propidium iodide staining-based flow cytometric analysis (reference value: 28.2%); assay type: functional
Hep 3B2 = assay: Cytotoxicity against human Hep3B cells after 72 hrs by SRB assay; assay type: functional, cell-based; settings: Homo sapiens, Hep3B, 72 h; read-out: IC50; summary of the method: as §1
Mahlavu [25] = assay: Cell cycle arrest in human Mahlavu cells assessed as accumulation of cells at G2/M phase at 1 uM after 72 hrs by propidium iodide staining-based flow cytometric analysis (reference value: 20%); assay type: functional
Huh-7 [26] = assay: Induction of apoptosis in human HuH7 cells assessed as necrotic cells at 1 uM after 72 hrs by Annexin V-FITC/propidium iodide staining-based flow cytometric analysis (reference value: 0.43%); assay type: functional
Homo sapiens = organism: Homo sapiens; assay: Induction of SAPK/JNK phosphorylation at Thr183/Tye185 residues in human HuH7 cells at 1 uM after 24 to 72 hrs by Western blot analysis; assay type: cell-based
Huh-7 [27] = assay: Cell cycle arrest in human HuH7 cells assessed as accumulation of cells at subG1 phase at 1 uM after 24 hrs by propidium iodide staining-based flow cytometric analysis (reference value: 6.8%); assay type: functional
Mahlavu [28] = assay: Cell cycle arrest in human Mahlavu cells assessed as accumulation of cells at G2/M phase at 1 uM after 48 hrs by propidium iodide staining-based flow cytometric analysis (reference value: 22.3%); assay type: functional
Mahlavu [29] = assay: Cell cycle arrest in human Mahlavu cells assessed as accumulation of cells at G1 phase at 1 uM after 72 hrs by propidium iodide staining-based flow cytometric analysis (reference value: 44.6%); assay type: functional
Huh-7 [30] = assay: Induction of apoptosis in human HuH7 cells assessed as early apoptotic cells at 1 uM after 48 hrs by Annexin V-FITC/propidium iodide staining-based flow cytometric analysis (reference value: 0.02%); assay type: functional
Huh-7 [31] = assay: Induction of apoptosis in human HuH7 cells assessed as necrotic cells at 1 uM after 48 hrs by Annexin V-FITC/propidium iodide staining-based flow cytometric analysis (reference value: 0.02%); assay type: functional

| Structure (SMILES) | Activity (Mahlavu [1]) | IC50 (Huh-7 [2]) | Activity (Mahlavu [3]) | Activity (Huh-7 [4]) | Activity (Mahlavu [5]) | Activity (Mahlavu [6]) | IC50 (Mahlavu [7]) | Activity (Mahlavu [8]) | Activity (Huh-7 [9]) | Activity (Mahlavu [10]) | viability at 1 µM (Huh-7 [11]) | Activity (Huh-7 [12]) | Activity (Mahlavu [13]) | viability at 1 µM (Huh-7 [14]) | Activity (Huh-7 [15]) | IC50 [16] | Activity (Huh-7 [17]) | Activity (Mahlavu [18]) | Activity (Huh-7 [19]) | Activity (Huh-7 [20]) | further results |
| --- | --- | --- | --- | --- | --- | --- | --- | --- | --- | --- | --- | --- | --- | --- | --- | --- | --- | --- | --- | --- | --- |
| COc1ccc2c3c(c4cc(OC)c(OC)cc4c2c1)CN1CCCC[C@@H]1C3 | 44.6% | 8 nM | Active | Active | Active | 5.08% | 400 nM | 10.5% | Active | 0% | 93.8% | 54.6% | 1.84% | 98.9% | 0% | 20 nM | 27.4% | 12.74% | 8.7% | 1.03% | Activity (Mahlavu [21]): 1.16%; Activity (Huh-7 [22]): Active; Activity (Huh-7 [23]): Active; Activity (Huh-7 [24]): 9.5%; IC50 (Hep 3B2): 16 nM; Activity (Mahlavu [25]): 49.9%; Activity (Huh-7 [26]): 0.34%; Activity (Homo sapiens): Active; Activity (Huh-7 [27]): 13.6%; Activity (Mahlavu [28]): 16.6%; Activity (Mahlavu [29]): 14.1%; Activity (Huh-7 [30]): 0.18%; Activity (Huh-7 [31]): 0.07% |
| COc1ccc2c3c(c4cc(OC)c(OC)cc4c2c1)CN1CCCCC1C3O (racemic) | 37.2% | 2 nM | Active | Active | Active | 1.54% | 4 nM | 9.5% | Active | 0% | 94.2% | 35.5% | 2.26% | 99.1% | 0% | 12 nM | 32.1% | 35.08% | 7.7% | 0.93% | Activity (Mahlavu [21]): 0.07%; Activity (Huh-7 [22]): Active; Activity (Huh-7 [23]): Active; Activity (Huh-7 [24]): 11.5%; IC50 (Hep 3B2): 17 nM; Activity (Mahlavu [25]): 31.4%; Activity (Huh-7 [26]): 0.13%; Activity (Homo sapiens): Active; Activity (Huh-7 [27]): 23.1%; Activity (Mahlavu [28]): 32.9%; Activity (Mahlavu [29]): 9.5%; Activity (Huh-7 [30]): 0.07%; Activity (Huh-7 [31]): 0.16% |

— ChEMBL document CHEMBL4316592, “Synthesis of new derivatives of boehmeriasin A and their biological evaluation in liver cancer” (Eur J Med Chem, 2019)
